Source: ChEMBL document CHEMBL1126945, “Synthesis and evaluation of 3-modified 1D-myo-inositols as inhibitors and substrates of phosphatidylinositol synthase and inhibitors of myo-inositol uptake by cells” (1993)

Legend:
[1] = biological target: T1, CDP-diacylglycerol--inositol 3-phosphatidyltransferase (Mus musculus) (UniProt Q8VDP6); test: Tested for inhibition of phosphatidylinositol synthase from mouse brain at 5 mM
T1 sequence (whole entry): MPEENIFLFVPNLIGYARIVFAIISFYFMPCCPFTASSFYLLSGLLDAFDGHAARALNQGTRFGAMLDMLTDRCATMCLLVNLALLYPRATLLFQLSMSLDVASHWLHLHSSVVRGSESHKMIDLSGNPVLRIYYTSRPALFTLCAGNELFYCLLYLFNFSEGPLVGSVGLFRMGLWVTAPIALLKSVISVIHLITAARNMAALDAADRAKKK
Method in brief: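 Mouse brain microsomal PtdIns synthase; incorporation of 0.5 mM myo-[2-³H]inositol into CHCl₃-soluble lipid at 37 °C with Tris-HCl pH 8.3, 48 mM MgCl₂, 0.5 mM CDP-dipalmitin, 0.25% Triton X-100, 5 mM analogue, 0.05 mg microsomal protein. Stopped at 20 min with HCl/MeOH and CHCl₃; organic phase scintillation counted. Averages of two or more determinations.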

[2] = biological target: T1, CDP-diacylglycerol--inositol 3-phosphatidyltransferase (Mus musculus); test: Tested as substrate of phosphatidylinositol synthase in mouse brain by measuring percent CMP formation compared with myo-inositol tested at 5 mM; type: functional, tissue-based
Method in brief: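 Mouse brain microsomes (12-day-old mice; 900g then 12000g pellet) as PtdIns synthase source. 37 °C, 50 mM Tris-HCl pH 8.3, 48 mM MgCl₂, 0.5 mM CDP-dipalmitin, 0.25% Triton X-100, 5 mM analogue or myo-inositol, 0.5 mg microsomal protein. Stopped in linear phase with CHCl₃-MeOH; aqueous CMP read at 280 nm. Expressed as % of myo-inositol; averages of two or more determinations.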

[3] = Michaelis-Menten constant was determined
Rattus norvegicus [4] = species: Rattus norvegicus; test: Tested for inhibition of myo-[3H]inositol uptake in F111 rat fibroblast cells at 5 mM; type: functional
Method in brief: (§1)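 F111 rat fibroblasts grown overnight on coverslips in inositol-free DMEM with 10% dialyzed calf serum and 10 μM myo-inositol, washed, then incubated 120 min at 37 °C, 5% CO₂ in Krebs-Ringer (HEPES pH 7.4) with 10 μM myo-[³H]inositol and 5 mM analogue. Washed, lysed in 1% SDS; radioactivity counted and normalised to BCA protein.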

Rattus norvegicus [5] = species: Rattus norvegicus; test: Tested for inhibition of myo-inositol uptake in F111 rat fibroblast cells at 5 mM; type: functional; method in brief: as §1

SMILES	inhibition [1]	Formation [2]	Km [3]	inhibition at 5000 µM (Rattus norvegicus [4])	inhibition at 5000 µM (Rattus norvegicus [5])
O=C1[C@@H](O)[C@H](O)[C@@H](O)[C@H](O)[C@@H]1O	47%	7%	–	–	–
O[C@@H]1[C@@H](O)[C@@H](O)[C@@H](S)[C@@H](O)[C@@H]1O	40%	1.5%	–	–	–
O[C@@H]1[C@@H](O)[C@H](O)[C@@H](Cl)[C@@H](O)[C@H]1O	30%	1%	–	–	–
O[C@@H]1[C@H](F)[C@@H](O)[C@@H](O)[C@H](O)[C@@H]1O	22%	28%	–	–	–
CO[C@@H]1[C@H](O)[C@@H](O)[C@@H](O)[C@H](O)[C@@H]1N=[N+]=[N-]	10%	0%	–	–	–
[N-]=[N+]=N[C@@H]1[C@H](O)[C@H](O)[C@@H](O)[C@@H](O)[C@@H]1O	17%	1%	–	–	–
O[C@H]1[C@H](O)[C@@H](O)[C@H](O)[C@@H](O)[C@H]1O	–	100%	1500 µM	–	–
N[C@H]1[C@@H](O)[C@H](O)[C@H](O)[C@@H](O)[C@H]1O	19%	9%	–	87%	–
O[C@H]1[C@@H](O)[C@H](O)C[C@H](O)[C@@H]1O	9%	6%	–	–	80%
O[C@@H]1[C@@H](O)[C@H](O)[C@@H](F)[C@@H](O)[C@H]1O	37%	7%	–	97%	–
CO[C@H]1C[C@@H](O)[C@H](O)[C@H](O)[C@H]1O	28%	0%	–	–	–
